From PubChem BioAssay
PGC1a acetyl inh: PGC1a acetylation modulation, inhibitor mode. AID 651687. 0.17% of 350,000 active. inhibition, % at 15.6 µM. U2OS PGC1a acetylation, AlphaScreen anti-acetyl-lysine; with virally co-expressed GCN5 acetyltransferase;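 active = every replicate shows inhibition of at least 40%; inconclusive = mean inhibition at least 40% but some replicate below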;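 note: 0% = neutral control wells and 100% = positive control wells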
ERAP1 HTS inh: inhibitors of human ERAP1 aminopeptidase; recombinant ERAP1, Leu-AMC fluorescence, 60 min; Q9NZ08; inhibition, % at 10.7 µM; 0.15% of 340,000 active;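 active = mean replicate inhibition of at least 30%, or all replicates individually reaching that 30% level; inactive = mean below 30% and not every replicate reaching it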;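 note: 0% = neutral control wells and 100% = L-leucinethiol positive control wells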
S100A4 MyoIIA: inhibitors of human S100A4 binding to myosin IIA peptide | P26447 | S100A4/TAMRA-MyoIIA peptide fluorescence polarization | 0.14% of 360,000 active | inhibition, % at 10.7 µM;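 active = mean inhibition of at least 70% across replicates, with every replicate also reaching that level; inconclusive = mean inhibition reaches 70% but some replicates fall short; inactive = mean inhibition below 70%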
Target sequence (P26447 whole entry, looked up): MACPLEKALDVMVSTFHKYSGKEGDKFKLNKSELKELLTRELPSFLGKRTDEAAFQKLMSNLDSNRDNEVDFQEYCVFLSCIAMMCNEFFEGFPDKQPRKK
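Test system: S100A4 monomer protein; Medium: HEPES pH 7.2 with CaCl2, KCl, NaCl, DTT, Triton; Probe or stimulus: TAMRA-labelled myosin IIA heavy-chain peptide probe, 5 nM; Doses: one dose per compound; Times: polarization read 5 min after assay mix addition, stable 5–60 min; Benchmarks: neutral control DMSO, positive control TFP.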
Rtt109 HAT inh: blocks Candida albicans Rtt109/Vps75 acetyltransferase activity. purified Rtt109/Vps75, ThioGlo CoA-SH fluorescence, 4 h. inhibition, % at 34.9 µM. Q5AAJ8. 0.16% of 330,000 active;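 active = inhibition of at least 50% in every replicate; inconclusive = best replicate reaches 50% inhibition but some replicates fall short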
Target sequence (Q5AAJ8 whole entry, looked up): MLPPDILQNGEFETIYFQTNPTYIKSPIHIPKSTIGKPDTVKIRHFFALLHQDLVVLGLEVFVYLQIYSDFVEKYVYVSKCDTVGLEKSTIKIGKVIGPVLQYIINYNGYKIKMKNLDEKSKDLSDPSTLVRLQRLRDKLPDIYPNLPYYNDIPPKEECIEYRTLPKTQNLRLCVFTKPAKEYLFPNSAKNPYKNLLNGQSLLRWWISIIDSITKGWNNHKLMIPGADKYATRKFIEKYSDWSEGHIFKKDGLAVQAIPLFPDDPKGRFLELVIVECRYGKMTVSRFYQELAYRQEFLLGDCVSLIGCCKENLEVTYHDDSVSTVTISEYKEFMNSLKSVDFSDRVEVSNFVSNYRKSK
C2C12 statin: suppression of simvastatin myotoxicity. C2C12 myotubes + simvastatin, ATP luminescence, 48 h; scaled: DMSO 0, geranylgeraniol control 100. rescue of ATP level, % at 7.49 µM. 0.78% of 330,000 active. AID 602340;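 active = mean ATP rescue above about 67%, or every replicate alone reaching that limit, limit read from the data, passing the limit was not always enough; inconclusive = no clear call, values can overlap the other calls; inactive = mean under the limit and some replicate under it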;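 note: myotubes were challenged with 10 µM simvastatin during compound exposure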
Active calls of the source: *; i = inactive; ? = inconclusive; . = no result given. Most compounds without a hit are left out; they make up all but 0.98% or so of the library.

SMILES | PGC1a acetyl inh | ERAP1 HTS inh | S100A4 MyoIIA | Rtt109 HAT inh | C2C12 statin
CC1CCN(S(=O)(=O)c2ccc3ccccc3c2)CC1 | -21 | . | . | 5 | 153*
Cc1noc(C)c1NC(=O)Nc1ccc2c(c1)C(=O)N([C@@H](C)CO)C[C@@H](C)[C@H](CN(C)Cc1ccncc1)OCCCC[C@H](C)O2 | 11 | -2 | 9 | . | .
Cn1c(CNC(=O)c2ccco2)nnc1SCC(=O)N1c2ccccc2Sc2ccccc21 | 0 | . | . | 4 | 93*
C=CCCCCCCCCc1nc(=S)[nH][nH]1 | -4 | . | . | 0 | 148*
O=C(CSc1nc2c(sc3ccccc32)c(=O)n1Cc1ccco1)NCC1CCCO1 (stereo not drawn) | -4 | . | . | -14 | 95*
CC1Cc2ccccc2N1C(=O)CSc1nnc(Cc2ccccc2)n1CCc1ccccc1 (stereo not drawn) | -10 | . | . | 24 | 113*
CN(C(=O)Cn1c(Cl)nc2c1c(=O)n(C)c(=O)n2C)C1CCS(=O)(=O)C1 (stereo not drawn) | 16 | 83* | -3 | 8 | 1
O=C(O)c1ccc(CSc2nnc(-c3ccc(Cl)cc3)o2)cc1 | 13 | 1 | -2 | -8 | -5
Cc1cc2ncn(/N=C/c3cccnc3)c2cc1C | -11 | . | . | -5 | -7
CSCC(O)Cn1[nH]c(=O)c2cc(Cl)c(Cl)cc2c1=O (stereo not drawn) | 84* | . | 0 | 2 | 17
C[C@@H]1CN([C@H](C)CO)S(=O)(=O)c2ccc(-c3ccncc3)cc2O[C@@H]1CN(C)C | 7 | 1 | 0 | . | 10
Cc1ccc(S(=O)(=O)Nc2ccc3c(c2)C(=O)N([C@@H](C)CO)C[C@H](C)[C@H](CN(C)C(=O)Nc2c(C)noc2C)OCCCC[C@@H](C)O3)cc1 | 5 | -1 | -2 | . | .
O=C(C[C@H]1CC[C@@H]2[C@H](COC[C@@H](O)CN2C(=O)Nc2ccc(F)cc2)O1)NCCc1ccccc1 | 7 | -8 | 106* | . | -27
COc1ccc(CN(C)C[C@H]2Oc3c(NC(=O)NC4CCCCC4)cccc3C(=O)N([C@H](C)CO)C[C@H]2C)cc1 | 3 | -14 | 8 | . | -19
CCCn1c(C2CCCN2c2nc(C)cs2)nc2cc(Cl)c(Cl)cc21 (stereo not drawn) | . | 3 | -2 | 10 | 6
Cc1nc2ccccc2c(=O)n1NC(=O)C1CCCCC1 | -12 | . | . | 13 | 9
CN(C)CCCNC(=O)C[C@H]1C=C[C@H](NC(=O)Cc2cccnc2)[C@@H](CO)O1 | 10 | 2 | -4 | . | -17
CC(=O)Nc1nc(=O)c2ccccc2s1 | -24 | 33* | 1 | 3 | -5
Cc1c(Cl)cccc1Nc1nc(N)nc(CN2CCCCCC2)n1 | -18 | . | . | 1 | 90*
COc1ccc2c3c([nH]c2c1)[C@@H](CO)N(Cc1nccs1)CC31CCN(C(=O)C2CCC2)CC1 | . | 0 | 4 | . | .
C(=N\c1nccs1)/Nc1nccs1 | 4 | . | . | -3 | 98*
Fc1cccc(CN2CCN3CCCC3C2C2CCCCC2)c1 (stereo not drawn) | -2 | . | . | 1 | 129*
O=C(c1cnccn1)N1CC(=O)N2[C@@H](CO)[C@@H](c3ccc(C#CC4CCCCC4)cc3)[C@@H]2C1 | 10 | 1 | 26 | . | .
CCc1ccc(OCC(=O)NNC(=O)c2cc3ccccc3o2)cc1 | 4 | -1 | -2 | 0 | 81*
CCOc1cc(/C=N/NC(=O)CSc2nncn2C)ccc1OCc1cccc(C)c1 | -7 | . | . | 50* | .
SMILES | PGC1a acetyl inh | ERAP1 HTS inh | S100A4 MyoIIA | Rtt109 HAT inh | C2C12 statin
O=C(C[C@H]1C=C[C@H](NC(=O)Nc2cc(F)ccc2F)[C@@H](CO)O1)NCc1ccc2c(c1)OCO2 | 0 | -3 | 3 | . | 7
COc1ccc(Cc2nc(C(=O)NCc3ccccc3OC)cs2)cc1 | -17 | . | . | 23 | -31
Cc1cc(=O)oc2c(CN3CCCCC3)c(O)ccc12 | . | 46* | -3 | i | .
C[C@H]1CN([C@@H](C)CO)C(=O)c2cc(NS(C)(=O)=O)ccc2O[C@@H]1CN(C)Cc1ccc(Cl)c(Cl)c1 | -2 | 0 | 2 | . | -9
C/C=C/c1ccc([C@H]2[C@@H](CO)N(C(=O)Nc3ccccc3F)[C@H]2C#N)cc1 | -3 | 1 | 89* | . | -1
O=[N+]([O-])c1c(Nc2ccccc2O)cc(Cl)c2nonc12 | 27 | 2 | 3 | -7 | -57
COc1ccc(NC(=O)Nc2ccc3c(c2)C(=O)N([C@H](C)CO)C[C@H](C)[C@H](CN(C)C(=O)C2CCCCC2)OCCCC[C@H](C)O3)cc1 | 4 | 2 | 0 | . | 71*
CCOC(=O)[C@@H]1[C@H]2COc3cc(OC)ccc3[C@@H]2N2C(=O)N(c3cccc(C)c3)C(=O)[C@]12C | 0 | 1 | 87* | -6 | 11
CO[C@@H]1CN(C)C(=O)c2cc(NC(=O)Nc3ccccc3)ccc2OC[C@H](C)N(C(=O)CN(C)C)C[C@@H]1C | 5 | 0 | -33 | . | -8
COc1cccc(S(=O)(=O)N2C[C@@H]3N[C@H](C2)C3c2ccc(-c3ccccc3OC)cc2)c1 (stereo partly drawn) | -12 | 4 | 4 | . | .
CC(C)(C)n1nnnc1C(c1cccnc1)N1CCN(c2cccc(C(F)(F)F)c2)CC1 (stereo not drawn) | -5 | . | . | 6 | 5
CN(C)C(=O)c1ccc(-c2ccc([C@H]3[C@@H](CO)N4CCCCN(C(=O)C5CCC5)C[C@@H]34)cc2)cc1 | -3 | -4 | 1 | . | .
Cc1oc(-c2ccccc2F)nc1CN1CCC(C(=O)NCc2cccnc2)CC1 | -13 | . | . | -4 | -8
CN1CCN(C(=O)/C=C/c2ccc(Cl)cc2)CC1 | 3 | -1 | -21 | -5 | 110*
O=C(Nc1ccc2c(c1)OCCO2)C1CCN(C(=O)c2ccc(Br)cc2)CC1 | -9 | . | . | 12 | 3
COc1ccc2c(Cl)c(C(=O)NN)sc2c1 | -5 | 1 | 3 | -8 | 13
O=C(Nc1ccc2c(c1)[C@@H]1C[C@@H](CC(=O)N3CCc4ccccc4C3)O[C@H](CO)[C@@H]1O2)C1CCC1 | -7 | 1 | -3 | . | -2
O=[N+]([O-])c1ccc(C2CC(c3ccccc3)=Nc3ccccc3S2)cc1 (stereo not drawn) | . | 0 | -5 | -11 | 14
Cc1noc(C)c1S(=O)(=O)N(C)C[C@@H]1OCCCC[C@@H](C)Oc2ccc(NC(=O)c3ccccc3)cc2C(=O)N([C@@H](C)CO)C[C@H]1C | -11 | 0 | -1 | . | .
O=C(OCc1ccc(Br)cc1)c1ccncc1 | 7 | 7 | 1 | 57* | -5
